Data on four compounds can be found in PMC12297293 (Nature Communications, 2025).

Changes are numbered by the printed parent chain. Structures can show the parent of a compound that is named as a salt. Where two headings read alike, the source gives them in different places.

Experiment [1] deals with T1, human GMPK (Homo sapiens, UniProt Q16774).
T1 sequence (Q16774 1-197): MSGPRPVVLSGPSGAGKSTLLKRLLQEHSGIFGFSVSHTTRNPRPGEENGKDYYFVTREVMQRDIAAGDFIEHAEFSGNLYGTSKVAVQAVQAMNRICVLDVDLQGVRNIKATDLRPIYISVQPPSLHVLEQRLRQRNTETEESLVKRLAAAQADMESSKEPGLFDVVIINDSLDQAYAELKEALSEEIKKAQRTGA
The experiment is described as follows: NMR chemical shift perturbation titration. In kind it is binding. The gist of the method:
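15N-GMPK was expressed in M9 medium with 0.5 mM IPTG at 16 °C for 20 h, then diluted to 50–100 μM in 20 mM HEPES, 150 mM NaCl, pH 7.5, 10% D2O. 1H-15N HSQC at 298 K, 700 MHz with cryoprobe. Assignments transferred from BMRB 27151; overlapped peaks excluded. Chemical shift perturbations globally fitted to a one-site model with Kd shared across residues.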

Experiment [2] addresses T2, GMPK-ADP mixture (Homo sapiens, UniProt Q16774).
T2 sequence (Q16774 1-197): T1 sequence (Q16774 1-197)
The experiment is described as follows: ITC of GMP into GMPK-ADP mixture. The conditions noted are these: GMP binding after incubation of ADP. A digest of the protocol: (§1)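 GMP titrated into a preformed nucleotide–enzyme mixture by ITC at 25 °C. Cell held 50 μM recombinant human GMPK premixed with 0.5 mM ADP or ATPγS. Syringe held 2 or 2.5 mM GMP. One 1 μL injection, then 19 × 2 μL. Fitted Kd reported.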

Experiment [3] has as its target T3, GMPK R148A mutant (Homo sapiens, UniProt Q16774, R148A).
T3 sequence (Q16774 1-197 R148A): T1 sequence (Q16774 1-197) with R148A
The experiment is described as follows: ITC binding, GMPK R148A. The settings on record: R148A vs wild type. The gist of the method: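 Mutant made by homologous recombination and Sanger-verified, then expressed in E. coli Rosetta (DE3). Purified by Ni column, ULP1 cleavage of the SUMO tag and SEC (20 mM HEPES, 150 mM NaCl, pH 7.5). ITC at 25 °C with 50 μM protein in the cell and 1.25 or 2.5 mM GMP in the syringe. Injections: 1 μL, then 19 × 2 μL.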

The target of experiment [4] is T4, GMPK-ATPγS mixture (Homo sapiens, UniProt Q16774).
T4 sequence (Q16774 1-197): T1 sequence (Q16774 1-197)
The experiment is described as follows: ITC of GMP into GMPK-ATPγS mixture. The settings on record: GMP binding after prior incubation of ATPγS. The gist of the method:
as §1

For experiment [5], the target named is T5, human GMPK wild type (Homo sapiens, UniProt Q16774).
T5 sequence (Q16774 1-197): T1 sequence (Q16774 1-197)
The experiment is described as follows: ITC binding of nucleotides to wild-type GMPK. A digest of the protocol:
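ITC at 25 °C with recombinant human GMPK: SUMO-tagged, expressed in E. coli Rosetta (DE3), Ni-purified, tag cut with ULP1, then SEC. Both partners were in 20 mM HEPES pH 7.5 with 150 mM KCl. Cell held 50 μM GMPK; syringe held 1 mM GMP. One 1 μL injection was followed by 19 × 2 μL injections. Triplicate experiments.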

In experiment [6] the target is T5, human GMPK wild type. The experiment is described as follows: NADH-dependent enzyme activity assay, wild-type GMPK. In kind it is biochemical.

`Nc1ncnc2c1ncn2[C@@H]1O[C@H](CO[P@](=O)(O)O[P@](=O)(O)O[P@@](=O)(O)S)[C@@H](O)[C@H]1O` [ATPγS, reference compound]: in experiment [1], the Kd stood at 30 µM.
Turning to `Nc1nc2c(ncn2[C@@H]2O[C@H](COP(=O)(O)O)[C@@H](O)[C@H]2O)c(=O)[nH]1` [GMP], the Kd in experiment [2] stood at 60 µM; in experiment [4] it was 170 µM; in experiment [5] (GMP binding to GMPK without prior incubation), 32 µM; in experiment [5] (read-out: Mean Kd, GMP into GMPK, 150 mM KCl, triplicate experiments) it was 7.1 µM. Moreover, the “weakening of GMP binding by R148A mutagenesis” value in experiment [3] came out at 1.7 fold.
Regarding `[Cl-].[K+]` [KCl, potassium chloride], the “decrease of kcat at 150 mM relative to 10 mM” value in experiment [6] (150 mM vs 10 mM potassium ions) turned out to be 1.5 fold. For the same compound, the “K+ concentration at which the initial reaction rate reached its maximum” value in experiment [6] (saturating substrate conditions) was “about 7.5 mM”.
Turning to `O=S(=O)(O)O` [sulfate ions, sulfate ion], in experiment [1] (read-out: Kd from NMR titration, binding to the p-loop region of GMPK), the Kd came out at 5600 µM. Besides, the mode of inhibition result in experiment [6] (Michaelis-Menten curves for ATP under 1, 5 and 10 mM SO4 2-) is recorded as “competitive inhibitor of ATP”.
